{"source": "paper PMC9116722", "about": "(Cancer chemotherapy and pharmacology, 2022)", "test": "Adverse events", "type": "in vivo, human", "outline": "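Patients with germline BRCA-mutated cancers, or BRCA-wildtype TNBC or platinum-refractory ovarian cancer, took oral drug continuously twice daily in 28-day cycles. There were nine dose levels from 50 to 500 mg BID under 3+3 escalation, run separately per cohort after the first DLT. Toxicities were graded by CTCAE v4.0, with DLTs assessed during cycle 1.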", "data": [{"smiles": "C[C@]1(c2nc3c(C(N)=O)cccc3[nH]2)CCCN1", "note": "[veliparib]", "values": [{"measurement": "Hypophosphatemia, Grade 2", "setting": "BRCAmut and BRCAwt combined", "result": "4 (4) number of patients (%)"}, {"measurement": "Hypophosphatemia, Grade 3", "setting": "BRCAmut and BRCAwt combined", "result": "2 (2) number of patients (%)"}, {"measurement": "Hypophosphatemia, Grade 4", "setting": "BRCAmut and BRCAwt combined", "result": "0 (0) number of patients (%)"}, {"measurement": "Insomnia, Any Grade", "setting": "BRCAmut and BRCAwt combined", "result": "7 (7) number of patients (%)"}, {"measurement": "Insomnia, Grade 1", "setting": "BRCAmut and BRCAwt combined", "result": "6 (6) number of patients (%)"}, {"measurement": "Insomnia, Grade 2", "setting": "BRCAmut and BRCAwt combined", "result": "1 (1) number of patients (%)"}, {"measurement": "Insomnia, Grade 3", "setting": "BRCAmut and BRCAwt combined", "result": "0 (0) number of patients (%)"}, {"measurement": "Insomnia, Grade 4", "setting": "BRCAmut and BRCAwt combined", "result": "0 (0) number of patients (%)"}, {"measurement": "Lymphocyte count decreased, Any Grade", "setting": "BRCAmut and BRCAwt combined", "result": "37 (38) number of patients (%)"}, {"measurement": "Lymphocyte count decreased, Grade 1", "setting": "BRCAmut and BRCAwt combined", "result": "7 (7) number of patients (%)"}, {"measurement": "Lymphocyte count decreased, Grade 2", "setting": "BRCAmut and BRCAwt combined", "result": "15 (15) number of patients (%)"}, {"measurement": "Lymphocyte count decreased, Grade 3", "setting": "BRCAmut and BRCAwt combined", "result": "14 (14) number of patients (%)"}, {"measurement": "Lymphocyte count decreased, Grade 4", "setting": "BRCAmut and BRCAwt combined", "result": "1 (1) number of patients (%)"}, {"measurement": "Myalgia, Any Grade", "setting": "BRCAmut and BRCAwt combined", "result": "5 (5) number of patients (%)"}, {"measurement": "Myalgia, Grade 1", "setting": "BRCAmut and BRCAwt combined", "result": "4 (4) number of patients (%)"}, {"measurement": "Myalgia, Grade 2", "setting": "BRCAmut and BRCAwt combined", "result": "1 (1) number of patients (%)"}, {"measurement": "Myalgia, Grade 3", "setting": "BRCAmut and BRCAwt combined", "result": "0 (0) number of patients (%)"}, {"measurement": "Myalgia, Grade 4", "setting": "BRCAmut and BRCAwt combined", "result": "0 (0) number of patients (%)"}, {"measurement": "Nausea, Any Grade", "setting": "BRCAmut and BRCAwt combined", "result": "64 (65) number of patients (%)"}, {"measurement": "Nausea, Grade 1", "setting": "BRCAmut and BRCAwt combined", "result": "42 (43) number of patients (%)"}, {"measurement": "Nausea, Grade 2", "setting": "BRCAmut and BRCAwt combined", "result": "20 (20) number of patients (%)"}, {"measurement": "Nausea, Grade 3", "setting": "BRCAmut and BRCAwt combined", "result": "2 (2) number of patients (%)"}, {"measurement": "Nausea, Grade 4", "setting": "BRCAmut and BRCAwt combined", "result": "0 (0) number of patients (%)"}, {"measurement": "Neutrophil count decreased, Any Grade", "setting": "BRCAmut and BRCAwt combined", "result": "17 (17) number of patients (%)"}, {"measurement": "Neutrophil count decreased, Grade 1", "setting": "BRCAmut and BRCAwt combined", "result": "13 (13) number of patients (%)"}, {"measurement": "Neutrophil count decreased, Grade 2", "setting": "BRCAmut and BRCAwt combined", "result": "4 (4) number of patients (%)"}, {"measurement": "Neutrophil count decreased, Grade 3", "setting": "BRCAmut and BRCAwt combined", "result": "0 (0) number of patients (%)"}, {"measurement": "Neutrophil count decreased, Grade 4", "setting": "BRCAmut and BRCAwt combined", "result": "0 (0) number of patients (%)"}, {"measurement": "Platelet count decreased, Any Grade", "setting": "BRCAmut and BRCAwt combined", "result": "18 (18) number of patients (%)"}, {"measurement": "Platelet count decreased, Grade 1", "setting": "BRCAmut and BRCAwt combined", "result": "14 (14) number of patients (%)"}, {"measurement": "Platelet count decreased, Grade 2", "setting": "BRCAmut and BRCAwt combined", "result": "3 (3) number of patients (%)"}, {"measurement": "Platelet count decreased, Grade 3", "setting": "BRCAmut and BRCAwt combined", "result": "0 (0) number of patients (%)"}, {"measurement": "Platelet count decreased, Grade 4", "setting": "BRCAmut and BRCAwt combined", "result": "1 (1) number of patients (%)"}, {"measurement": "Vomiting, Any Grade", "setting": "BRCAmut and BRCAwt combined", "result": "32 (33) number of patients (%)"}, {"measurement": "Vomiting, Grade 1", "setting": "BRCAmut and BRCAwt combined", "result": "25 (26) number of patients (%)"}, {"measurement": "Vomiting, Grade 2", "setting": "BRCAmut and BRCAwt combined", "result": "7 (7) number of patients (%)"}, {"measurement": "White blood cell decreased, Any Grade", "setting": "BRCAmut and BRCAwt combined", "result": "27 (28) number of patients (%)"}, {"measurement": "White blood cell decreased, Grade 1", "setting": "BRCAmut and BRCAwt combined", "result": "20 (20) number of patients (%)"}, {"measurement": "White blood cell decreased, Grade 2", "setting": "BRCAmut and BRCAwt combined", "result": "7 (7) number of patients (%)"}, {"measurement": "White blood cell decreased, Grade 3", "setting": "BRCAmut and BRCAwt combined", "result": "0 (0) number of patients (%)"}, {"measurement": "White blood cell decreased, Grade 4", "setting": "BRCAmut and BRCAwt combined", "result": "0 (0) number of patients (%)"}, {"measurement": "grade 3/4 decreased lymphocyte count", "setting": "BRCAmut group", "result": 14, "unit": "%"}, {"measurement": "incidence of grade 3/4 toxicity", "setting": "BRCAmut group", "result": 24, "unit": "%"}, {"measurement": "Abdominal pain, Grade 3", "setting": "BRCAmut, DL1 50/50 mg AM/PM", "result": "0 number of patients (%)"}, {"measurement": "Alkaline phosphatase increased, Grade 3", "setting": "BRCAmut, DL1 50/50 mg AM/PM", "result": "1 (14) number of patients (%)"}, {"measurement": "Anemia, Grade 3", "setting": "BRCAmut, DL1 50/50 mg AM/PM", "result": "0 number of patients (%)"}, {"measurement": "Anemia, Grade 4", "setting": "BRCAmut, DL1 50/50 mg AM/PM", "result": "0 number of patients (%)"}, {"measurement": "Any Grade 3/4 toxicity", "setting": "BRCAmut, DL1 50/50 mg AM/PM", "result": "1 (14) number of patients (%)"}, {"measurement": "Any Grade 3 toxicity", "setting": "BRCAmut, DL1 50/50 mg AM/PM", "result": "1 (14) number of patients (%)"}, {"measurement": "Any Grade 4 toxicity", "setting": "BRCAmut, DL1 50/50 mg AM/PM", "result": "0 number of patients (%)"}, {"measurement": "Appendicitis, Grade 3", "setting": "BRCAmut, DL1 50/50 mg AM/PM", "result": "0 number of patients (%)"}, {"measurement": "Aspartate aminotransferase increased, Grade 3", "setting": "BRCAmut, DL1 50/50 mg AM/PM", "result": "1 (14) number of patients (%)"}, {"measurement": "Dehydration, Grade 3", "setting": "BRCAmut, DL1 50/50 mg AM/PM", "result": "0 number of patients (%)"}, {"measurement": "Dyspnea, Grade 4", "setting": "BRCAmut, DL1 50/50 mg AM/PM", "result": "0 number of patients (%)"}, {"measurement": "Fatigue, Grade 3", "setting": "BRCAmut, DL1 50/50 mg AM/PM", "result": "0 number of patients (%)"}, {"measurement": "Headache, Grade 3", "setting": "BRCAmut, DL1 50/50 mg AM/PM", "result": "0 number of patients (%)"}, {"measurement": "Hypophosphatemia, Grade 3", "setting": "BRCAmut, DL1 50/50 mg AM/PM", "result": "0 number of patients (%)"}, {"measurement": "Lymphocyte count decreased, Grade 3", "setting": "BRCAmut, DL1 50/50 mg AM/PM", "result": "0 number of patients (%)"}, {"measurement": "Lymphocyte count decreased, Grade 4", "setting": "BRCAmut, DL1 50/50 mg AM/PM", "result": "0 number of patients (%)"}, {"measurement": "Nausea, Grade 3", "setting": "BRCAmut, DL1 50/50 mg AM/PM", "result": "0 number of patients (%)"}, {"measurement": "Platelet count decreased, Grade 4", "setting": "BRCAmut, DL1 50/50 mg AM/PM", "result": "0 number of patients (%)"}, {"measurement": "Thromboembolic event, Grade 3", "setting": "BRCAmut, DL1 50/50 mg AM/PM", "result": "0 number of patients (%)"}, {"measurement": "Thromboembolic event, Grade 4", "setting": "BRCAmut, DL1 50/50 mg AM/PM", "result": "0 number of patients (%)"}, {"measurement": "Urinary tract infection, Grade 3", "setting": "BRCAmut, DL1 50/50 mg AM/PM", "result": "0 number of patients (%)"}, {"measurement": "Abdominal pain, Grade 3", "setting": "BRCAmut, DL2 100/50 mg AM/PM", "result": "0 number of patients (%)"}, {"measurement": "Alkaline phosphatase increased, Grade 3", "setting": "BRCAmut, DL2 100/50 mg AM/PM", "result": "0 number of patients (%)"}, {"measurement": "Anemia, Grade 3", "setting": "BRCAmut, DL2 100/50 mg AM/PM", "result": "0 number of patients (%)"}, {"measurement": "Anemia, Grade 4", "setting": "BRCAmut, DL2 100/50 mg AM/PM", "result": "0 number of patients (%)"}, {"measurement": "Any Grade 3/4 toxicity", "setting": "BRCAmut, DL2 100/50 mg AM/PM", "result": "1 (33) number of patients (%)"}, {"measurement": "Any Grade 3 toxicity", "setting": "BRCAmut, DL2 100/50 mg AM/PM", "result": "0 number of patients (%)"}, {"measurement": "Any Grade 4 toxicity", "setting": "BRCAmut, DL2 100/50 mg AM/PM", "result": "1 (33) number of patients (%)"}, {"measurement": "Appendicitis, Grade 3", "setting": "BRCAmut, DL2 100/50 mg AM/PM", "result": "0 number of patients (%)"}, {"measurement": "Aspartate aminotransferase increased, Grade 3", "setting": "BRCAmut, DL2 100/50 mg AM/PM", "result": "0 number of patients (%)"}, {"measurement": "Dehydration, Grade 3", "setting": "BRCAmut, DL2 100/50 mg AM/PM", "result": "0 number of patients (%)"}, {"measurement": "Dyspnea, Grade 4", "setting": "BRCAmut, DL2 100/50 mg AM/PM", "result": "0 number of patients (%)"}, {"measurement": "Fatigue, Grade 3", "setting": "BRCAmut, DL2 100/50 mg AM/PM", "result": "0 number of patients (%)"}, {"measurement": "Headache, Grade 3", "setting": "BRCAmut, DL2 100/50 mg AM/PM", "result": "0 number of patients (%)"}, {"measurement": "Hypophosphatemia, Grade 3", "setting": "BRCAmut, DL2 100/50 mg AM/PM", "result": "0 number of patients (%)"}, {"measurement": "Lymphocyte count decreased, Grade 3", "setting": "BRCAmut, DL2 100/50 mg AM/PM", "result": "0 number of patients (%)"}, {"measurement": "Lymphocyte count decreased, Grade 4", "setting": "BRCAmut, DL2 100/50 mg AM/PM", "result": "0 number of patients (%)"}, {"measurement": "Nausea, Grade 3", "setting": "BRCAmut, DL2 100/50 mg AM/PM", "result": "0 number of patients (%)"}, {"measurement": "Platelet count decreased, Grade 4", "setting": "BRCAmut, DL2 100/50 mg AM/PM", "result": "0 number of patients (%)"}, {"measurement": "Thromboembolic event, Grade 3", "setting": "BRCAmut, DL2 100/50 mg AM/PM", "result": "0 number of patients (%)"}, {"measurement": "Thromboembolic event, Grade 4", "setting": "BRCAmut, DL2 100/50 mg AM/PM", "result": "1 (33) number of patients (%)"}, {"measurement": "Urinary tract infection, Grade 3", "setting": "BRCAmut, DL2 100/50 mg AM/PM", "result": "0 number of patients (%)"}, {"measurement": "Abdominal pain, Grade 3", "setting": "BRCAmut, DL3 100/100 mg AM/PM", "result": "0 number of patients (%)"}, {"measurement": "Alkaline phosphatase increased, Grade 3", "setting": "BRCAmut, DL3 100/100 mg AM/PM", "result": "0 number of patients (%)"}]}]}
